Experiments:
Format in all cases: functional
P388 [1] = assay: In vitro inhibition of P388 murine leukemia cell (R/ADR) growth; conditions: Mus musculus; for EC50: read-out: ED50 (the source's name)
Outline: (§1)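 P388 murine leukemia cells (S/ADR) or multidrug-resistant P388/ADR subline (R/ADR), kept exponential in suspension in RPMI 1640 + 10% heat-inactivated FCS, 10 μM 2-mercaptoethanol, penicillin/streptomycin; seeded 10⁵ cells/mL, exposed to graded concentrations for 4 days. Density counted daily by Coulter counter; growth rate from linear regression of log density vs time, expressed as % of control; ED50 read from dose-effect curves.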

P388 [2] = assay: In vitro inhibition of P388 murine leukemia cell (S/ADR) growth; conditions: Mus musculus; for EC50: read-out: ED50 (the source's name); outline: as §1
Mus musculus = organism: Mus musculus; assay: Lethal dose against DBA/2 mice was determined.
[3] = T/C ratio of the compound
[4] = T/C ratio with the optimal dose mg/Kg in parenthesis.

Molecule	EC50 (P388 [1]) [µM]	EC50 (P388 [2]) [µM]	ED50 (P388 [1]) [µM]	ED50 (P388 [2]) [µM]	further results
O=C1c2ccccc2C(=O)c2c(NCCCNCCNCCO)cccc21	> 10	20	–	–	–
NCCNCCOCCOc1cccc2c1C(=O)c1ccccc1C2=O	> 60	0.2	–	–	–
NCCCOc1cccc2c1C(=O)c1ccccc1C2=O	> 10	10	–	–	–
NCCCCCCCCCCCCNc1cccc2c1C(=O)c1ccccc1C2=O	20	60	–	–	–
NCCNCCCCCCNc1cccc2c1C(=O)c1ccccc1C2=O	8	4.5	–	–	LD50 (Mus musculus): 200 mg/kg
NCCNCCCNc1cccc2c1C(=O)c1ccccc1C2=O	8	4.5	–	–	–
NCCCNc1cccc2c1C(=O)c1ccccc1C2=O	45	20	–	–	–
NCCCCNc1cccc2c1C(=O)c1ccccc1C2=O	50	40	–	–	LD50 (Mus musculus): 200 mg/kg
NCCNCCCOc1cccc2c1C(=O)c1ccccc1C2=O	60	6	–	–	–
NCCCCCCNc1cccc2c1C(=O)c1ccccc1C2=O	45	45	–	–	LD50 (Mus musculus): 133 mg/kg
NCCNCCNc1cccc2c1C(=O)c1ccccc1C2=O	8	4.5	–	–	–
CISPLATIN	–	–	1.4	0.19	LD50 (Mus musculus): 6.6 mg/kg; T/C [3]: 134
Pt(en)Cl2	–	–	20	6	–
[[2-[[2-(Anthraquinon-1-ylamino)ethyl]amino]ethyl]-amine-N,N']dichloroplatinum	–	–	> 60	0.2	LD50 (Mus musculus): > 28 mg/kg; T/C [4]: 126
[[2-[[2-(Anthraquinon-1-ylamino)ethyl]amino]ethyl]-amine-N,N']diiodoplatinum	–	–	12	4.5	–
[[2-[[3-(Anthraquinon-1-ylamino)propyl]amino]ethyl](2-hydroxyethyl)-amine-N,N']dichloroplatinum	–	–	> 60	> 30	–
[[2-[[3-(Anthraquinon-1-ylamino)propyl]amino]ethyl]-amine-N,N']dichloroplatinum	–	–	> 60	0.45	LD50 (Mus musculus): > 28 mg/kg; T/C [4]: 130
[[2-[[3-(Anthraquinon-1-yloxy)propyl]amino]ethyl]-amine-N,N']dichloroplatinum	–	–	12	0.45	LD50 (Mus musculus): > 28 mg/kg; T/C [4]: 120
[[2-[[6-(Anthraquinon-1-ylamino)hexyl]amino]ethyl]-amine-N,N']dichloroplatinum	–	–	> 60	45	–
cis-Bis[[3-(anthraquinon-1-ylamino)butyl]amide]dichloroplatinum	–	–	> 60	8	–
cis-Bis[[3-(anthraquinon-1-ylamino)butyl]amide]diiodoplatinum	–	–	> 60	40	–
cis-Bis[[3-(anthraquinon-1-ylamino)dodecyl]amide]dichloroplatinum	–	–	> 60	60	–
cis-Bis[[3-(anthraquinon-1-ylamino)dodecyl]amide]diiodoplatinum	–	–	> 60	60	–
cis-Bis[[3-(anthraquinon-1-ylamino)hexyl]amide]dichloroplatinum	–	–	> 60	> 60	–
cis-Bis[[3-(anthraquinon-1-ylamino)hexyl]amide]diiodoplatinum	–	–	> 60	> 60	–
cis-Bis[[3-(anthraquinon-1-ylamino)propyl]amide]diiodoplatinum	–	–	> 60	40	–
cis-Bis[[3-(anthraquinon-1-yloxy)propyl]amide]dichloroplatinum	–	–	> 10	> 10	–
cis-Bis[[3-(anthraquinon-1-yloxy)propyl]amide]diiodoplatinum	–	–	> 10	> 10	–

Source: ChEMBL document CHEMBL1125744, “Preparation, characterization, and anticancer activity of a series of cis-PtCl2 complexes linked to anthraquinone intercalators” (1991)
